Six molecules from ChEMBL document CHEMBL4411329, “Crown Ethers as Transthyretin Amyloidogenesis Inhibitors” (J Med Chem, 2019) can be followed below.

Molecules are shown by their SMILES. The source made the active and inactive calls. The calls are words filed in the database; no cut-off is given here.

Test [1] deals with Transthyretin (Homo sapiens), P02766 [V50M]. As to the kind of experiment: Stabilization of TTR V30M mutant (unknown origin) expressed in Escherichia coli assessed as formation of TTR tetramer band formation at 40 to 100 mM after 4 mins by SDS-PAGE analysis based glutaraldehyde cross-linking assay.
The test system is the same in test [2]. As to the kind of experiment: Inhibition of ANS binding to TTR V30M mutant (unknown origin) expressed in Escherichia coli assessed as increase in BC50 for ANS binding to TTR at 100 mM in presence of 150 mM K+ by fluorescence-based assay.
Test [3] has the same test system. As to the kind of experiment: Inhibition of ANS binding to TTR V30M mutant (unknown origin) expressed in Escherichia coli assessed as increase in BC50 for ANS binding to TTR at 100 mM in presence of 150 mM Na+ by fluorescence-based assay.
The test system is the same in test [4]. As to the kind of experiment: Stabilization of TTR V30M mutant (unknown origin) expressed in Escherichia coli assessed as formation of TTR tetramer band formation at 1 uM after 4 mins by SDS-PAGE analysis based glutaraldehyde cross-linking assay.
For test [5] the test system is unchanged. As to the kind of experiment: Inhibition of TTR V30M mutant (unknown origin)-mediated amyloid fibril formation expressed in Escherichia coli assessed as amyloid fibril percentage at 1.5 uM after 4 days by thioflavin-T-fluorescence based assay (reference value: 100%). Set-up: scale not given: the % may be the effect or the level left. An outline of the steps:
(§1)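 Acid-driven aggregation: 2 μM E. coli-expressed V30M-TTR in 50 mM sodium acetate pH 4.2 held with compound at room temperature for 4 days. Stopped with 0.2 M Tris-HCl pH 8.0, then thioflavin-T added to 20 μM and fluorescence read at ex 440/em 484 nm. Values are amyloid fibril % relative to no-compound control.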

For test [6] the test system is unchanged. As to the kind of experiment: Stabilization of TTR V30M mutant (unknown origin) expressed in Escherichia coli assessed as formation of TTR tetramer band formation at 2 uM after 4 mins by SDS-PAGE analysis based glutaraldehyde cross-linking assay.
Test [7] shares this test system. As to the kind of experiment: Inhibition of TTR V30M mutant (unknown origin)-mediated amyloid fibril formation expressed in Escherichia coli assessed as amyloid fibril percentage at 0.5 uM after 4 days by thioflavin-T-fluorescence based assay (reference value: 100%). Set-up: scale not given: the % may be the effect or the level left. The essentials:
as §1

For test [8] the test system is unchanged. As to the kind of experiment: Inhibition of TTR V30M mutant (unknown origin)-mediated amyloid fibril formation expressed in Escherichia coli assessed as amyloid fibril percentage at 5 uM after 4 days by thioflavin-T-fluorescence based assay (reference value: 100%). Set-up: scale not given: the % may be the effect or the level left. An outline of the steps: as §1

Test [9] shares this test system. As to the kind of experiment: Inhibition of ANS binding to TTR V30M mutant (unknown origin) expressed in Escherichia coli assessed as increase in BC50 for ANS binding to TTR at 10 mM in presence of 150 mM K+ by fluorescence-based assay.
Test [10] has the same test system. As to the kind of experiment: Inhibition of TTR V30M mutant (unknown origin)-mediated amyloid fibril formation expressed in Escherichia coli assessed as amyloid fibril percentage at 0.6 mM after 4 days by thioflavin-T-fluorescence based assay (reference value: 100%). Set-up: scale not given: the % may be the effect or the level left. An outline of the steps:
as §1

The test system is the same in test [11]. As to the kind of experiment: Inhibition of TTR V30M mutant (unknown origin)-mediated amyloid fibril formation expressed in Escherichia coli assessed as amyloid fibril percentage at 0.2 mM after 4 days by thioflavin-T-fluorescence based assay (reference value: 100%). Further details: scale not given: the % may be the effect or the level left. An outline of the steps:
as §1

The test system is the same in test [12]. As to the kind of experiment: Potentiation of diflunisal-induced stabilization of TTR V30M mutant (unknown origin) expressed in Escherichia coli assessed as formation of TTR tetramer band formation at 5 mM after 4 mins by SDS-PAGE analysis based glutaraldehyde cross-linking assay relative to diflunisal alone. An outline of the steps:
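Glutaraldehyde 4 min at RT, borohydride quench, SDS-PAGE with silver stain, tetramer band quantified. Controls were pH 8.0 Tris buffer (positive) and pH 4.4 buffer without compound (negative).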

Test [13] shares this test system. As to the kind of experiment: Stabilization of TTR V30M mutant (unknown origin) expressed in Escherichia coli assessed as formation of TTR tetramer band formation after 4 mins by SDS-PAGE analysis based glutaraldehyde cross-linking assay.
Test [14] shares this test system. As to the kind of experiment: Stabilization of TTR V30M mutant (unknown origin) expressed in Escherichia coli assessed as formation of TTR tetramer band formation at 10 mM after 4 mins by SDS-PAGE analysis based glutaraldehyde cross-linking assay.
Test [15] shares this test system. As to the kind of experiment: Inhibition of ANS binding to TTR V30M mutant (unknown origin) expressed in Escherichia coli assessed as increase in BC50 for ANS binding to TTR at 10 mM in presence of 150 mM Na+ by fluorescence-based assay.
For test [16] the test system is unchanged. As to the kind of experiment: Inhibition of TTR V30M mutant (unknown origin)-mediated amyloid fibril formation expressed in Escherichia coli assessed as amyloid fibril percentage at 10 mM after 4 days by thioflavin-T-fluorescence based assay (reference value: 100%). Further details: scale not given: the % may be the effect or the level left. An outline of the steps:
as §1

`C1COCCOCCOCCO1`: the outcome in [1] was Active. Also, the inhibition entry in test [2] and in [3] was “Active” throughout.
With `O=C(O)c1cc(-c2ccc(F)cc2F)ccc1O`, the Activity in test [4] was determined as 15%; in test [5] it was 35%; in test [6], 52%; in test [7], 80%; in [8], 3.1%.
Take `O=C(O)c1ccc2c(c1)OCCOCCOCCOCCOCCO2`: the inhibition result in [9], in [3] and in [15] was “Active” throughout. The Activity in test [10] is 92%; in test [11], 99%; in test [13], “Dose-dependent effect”; in test [14] it was 68%. For the same molecule, the result in test [12] was Active.
As for `c1ccc2c(c1)OCCOCCOCCOCCOCCO2`, the inhibition entry in test [9], in test [3] and in test [15] was “Active” in each case. For the same molecule, the Activity was 96% in test [10], 100% in [11], “Dose-dependent effect” in test [13] and 47% in test [16].
`C1CCC2OCCOCCOC3CCCCC3OCCOCCOC2C1` (configuration not stated): the inhibition entry in test [9], in test [3] and in test [15] was “Active” each time. In addition, the Activity in test [10] was determined as 100%; in test [11] it was 100%; in [16], 92%.
Regarding `C1COCCOCCOCCOCCO1`, the outcome in [1] was Active. Further, the inhibition result in test [2] and in test [3] was “Active” in each case.
